Test results as given in ChEMBL document CHEMBL3526074, “Effects of the CYP2B6*6 allele on catalytic properties and inhibition of CYP2B6 in vitro: implication for the mechanism of reduced efavirenz metabolism and other CYP2B6 substrates in vivo” (Drug Metab Dispos, 2012).

What was measured:
Assay type in all cases: ADME
[1] = Inhibition of CYP2B6 variant in human liver microsomes harboring CYP2B6*1/*1 genotype assessed as 8-hydroxyefavirenz formation using efavirenz as substrate after 15 mins by LC/MS/MS analysis
[2] = Inhibition of CYP2B6 variant in human liver microsomes harboring CYP2B6*6/*6 genotype assessed as 8-hydroxyefavirenz formation using efavirenz as substrate after 15 mins by LC/MS/MS analysis
[3] = Drug metabolism in microsomes expressing CYP2B6.1 (unknown origin) assessed as enzyme-mediated 8-hydroxyefavirenz metabolite formation measured per pmol of P450 after 15 mins by HPLC/UV system in absence of Cyt b5 coexpression; conditions: human, 0.25 h
In short: (§1)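 Microsomes with cDNA-expressed CYP2B6.1 or CYP2B6.6 plus POR, no Cyt b5 (15 pmol P450). Efavirenz 1–200 µM in 200 mM phosphate pH 7.4 with NADPH-regenerating system, 15 min at 37°C. 8-hydroxyefavirenz by HPLC, rate per pmol P450.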

[4] = Drug metabolism in human liver microsomes harboring CYP2B6*6/*6 genotype assessed as CYP2B6 variant-mediated 8-hydroxyefavirenz metabolite formation after 15 mins by LC/MS/MS analysis; conditions: 0.25 h
In short: (§2)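 Genotyped human liver microsomes (5 donors per genotype), 0.25 mg/ml, with efavirenz 1–200 µM in 200 mM potassium phosphate pH 7.4. Prewarmed 5 min at 37°C, started with NADPH-regenerating system, 15 min, stopped on ice with acetonitrile. 8-hydroxyefavirenz measured by LC/MS/MS, duplicate incubations. Km and Vmax from single-site Michaelis-Menten nonlinear fit; Clint = Vmax/Km; mean ± S.D. across 5 HLMs.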

[5] = Drug metabolism in human liver microsomes harboring CYP2B6*1/*1 genotype assessed as CYP2B6 variant-mediated 8-hydroxyefavirenz metabolite formation after 15 mins by LC/MS/MS analysis; conditions: 0.25 h; in short: as §2
[6] = Drug metabolism in microsomes expressing CYP2B6.1 (unknown origin) assessed as enzyme-mediated 8-hydroxyefavirenz metabolite formation measured per pmol of P450 after 15 mins by HPLC/UV system in presence of Cyt b5 coexpression; conditions: human, 0.25 h
In short: (§3)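 cDNA-expressed CYP2B6.1 or CYP2B6.6 microsomes coexpressing POR and Cyt b5 (15 pmol), with efavirenz 1–200 µM, NADPH-regenerating system and pH 7.4 phosphate buffer, 15 min at 37°C. 8-hydroxyefavirenz by HPLC, rate per pmol P450. Kinetic constants from single-site Michaelis-Menten fit; three replicates, mean ± S.D.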

[7] = Drug metabolism in human liver microsomes harboring CYP2B6*6/*6 genotype assessed as CYP2B6 variant-mediated 8-hydroxyefavirenz metabolite formation measured per mg protein after 15 mins by LC/MS/MS analysis; conditions: 0.25 h; in short: as §2
[8] = Drug metabolism in human liver microsomes harboring CYP2B6*6/*6 genotype assessed as intrinsic clearance for CYP2B6 variant-mediated 8-hydroxyefavirenz metabolite formation measured per mg protein after 15 mins by LC/MS/MS analysis; conditions: 0.25 h; in short: as §2
[9] = Drug metabolism in microsomes expressing CYP2B6.6 (unknown origin) assessed as enzyme-mediated 8-hydroxyefavirenz metabolite formation after 15 mins by HPLC/UV system in absence of Cyt b5 coexpression; conditions: human, 0.25 h; in short: as §1
[10] = Drug metabolism in microsomes expressing CYP2B6.1 (unknown origin) assessed as enzyme-mediated 8-hydroxyefavirenz metabolite formation after 15 mins by HPLC/UV system in presence of Cyt b5 coexpression; conditions: human, 0.25 h; in short: as §3
[11] = Drug metabolism in human liver microsomes harboring CYP2B6*1/*6 genotype assessed as CYP2B6 variant-mediated 8-hydroxyefavirenz metabolite formation measured per mg protein after 15 mins by LC/MS/MS analysis; conditions: 0.25 h; in short: as §2
[12] = Drug metabolism in microsomes expressing CYP2B6.6 (unknown origin) assessed as enzyme-mediated 8-hydroxyefavirenz metabolite formation after 15 mins by HPLC/UV system in presence of Cyt b5 coexpression; conditions: human, 0.25 h; in short: as §3
[13] = Drug metabolism in human liver microsomes harboring CYP2B6*1/*1 genotype assessed as CYP2B6 variant-mediated 8-hydroxyefavirenz metabolite formation measured per mg protein after 15 mins by LC/MS/MS analysis; conditions: 0.25 h; in short: as §2
[14] = Drug metabolism in human liver microsomes harboring CYP2B6*1/*6 genotype assessed as CYP2B6 variant-mediated 8-hydroxyefavirenz metabolite formation after 15 mins by LC/MS/MS analysis; conditions: 0.25 h; in short: as §2
[15] = Drug metabolism in human liver microsomes harboring CYP2B6*1/*1 genotype assessed as intrinsic clearance for CYP2B6 variant-mediated 8-hydroxyefavirenz metabolite formation measured per mg protein after 15 mins by LC/MS/MS analysis; conditions: 0.25 h; in short: as §2
[16] = Drug metabolism in microsomes expressing CYP2B6.6 (unknown origin) assessed as enzyme-mediated 8-hydroxyefavirenz metabolite formation measured per pmol of P450 after 15 mins by HPLC/UV system in absence of Cyt b5 coexpression; conditions: human, 0.25 h; in short: as §1
[17] = Drug metabolism in microsomes expressing CYP2B6.6 (unknown origin) assessed as enzyme-mediated 8-hydroxyefavirenz metabolite formation measured per pmol of P450 after 15 mins by HPLC/UV system in presence of Cyt b5 coexpression; conditions: human, 0.25 h; in short: as §3
[18] = Drug metabolism in human liver microsomes harboring CYP2B6*1/*6 genotype assessed as intrinsic clearance for CYP2B6 variant-mediated 8-hydroxyefavirenz metabolite formation measured per mg protein after 15 mins by LC/MS/MS analysis; conditions: 0.25 h; in short: as §2
[19] = Drug metabolism in microsomes expressing CYP2B6.1 (unknown origin) assessed as enzyme-mediated 8-hydroxyefavirenz metabolite formation after 15 mins by HPLC/UV system in absence of Cyt b5 coexpression; conditions: human, 0.25 h; in short: as §1
[20] = Inhibition of CYP2B6 variant in human liver microsomes harboring CYP2B6*1/*6 genotype assessed as 8-hydroxyefavirenz formation using efavirenz as substrate after 15 mins by LC/MS/MS analysis

For COC(=O)[C@H](c1ccccc1Cl)N1CCc2sccc2C1 [CLOPIDOGREL], the IC50 [1] was 0.14 µM and the IC50 [2] was 0.05 µM.

Work on O=C1Nc2ccc(Cl)cc2[C@@](C#CC2CC2)(C(F)(F)F)O1 [EFAVIRENZ] yielded a Vmax [3] of 1.21 pmol/min, a Km [4] of 24 µM and a Km [5] of 11.2 µM. For the same compound, the Vmax [6] was 1.02 pmol/min, the Vmax [7] was 25 pmol/min and the CLH [8] was 2.4 µL/min/mg. The Km [9] was 8.8 µM, the Km [10] was 3.4 µM and the Vmax [11] was 100.6 pmol/min. For the same compound, the Km [12] was 6.2 µM, the Vmax [13] was 87.1 pmol/min and the Km [14] was 15.2 µM. The CLH [15] was 14.5 µL/min/mg, the Vmax [16] was 1.61 pmol/min and the Vmax [17] was 0.95 pmol/min. It also gave a CLH [18] of 6.4 µL/min/mg and a Km [19] of 3.2 µM.

In the case of C[C@@H](c1ncncc1F)[C@](O)(Cn1cncn1)c1ccc(F)cc1F [VORICONAZOLE], the Ki [20] is reported as 1.55 µM, the IC50 [1] is reported as 0.4 µM and the IC50 [2] is reported as 0.16 µM.
